What all share (type): functional
One assay deals with Aspergillus flavus. In words: Antifungal activity against Aspergillus flavus assessed as growth inhibition after 48 to 72 hrs by broth microdilution method.
A further assay relates to Aspergillus fumigatus. The assay is described as follows: Antifungal activity against Aspergillus fumigatus assessed as growth inhibition after 48 to 72 hrs by broth microdilution method. (In general: In broth dilution the organism is exposed to a series of concentrations in liquid medium.)
Another assay has as its system Candida albicans. In words: Antifungal activity against Candida albicans assessed as growth inhibition after 48 to 72 hrs by broth microdilution method.
The subject of the next assay is Penicillium chrysogenum. In words: Antifungal activity against Penicillium chrysogenum assessed as growth inhibition after 48 to 72 hrs by broth microdilution method.
A further assay relates to Streptococcus mutans. In words: Antibacterial activity against Streptococcus mutans assessed as growth inhibition after 18 hrs by broth microdilution method.
The next assay has as its system Staphylococcus aureus. The assay is described as follows: Antibacterial activity against Staphylococcus aureus assessed as growth inhibition after 18 hrs by broth microdilution method.
Assay [1] in a line: Cytotoxicity against mouse Daltons ascitic lymphoma cells assessed as dead cells at 100 ug/ml after 3 hrs by trypan blue exclusion assay relative to control. The gist of the method: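 DAL cells (0.2 mL, 10⁶ cells/mL) mixed with ice-cold PBS pH 7.4 and compound (100 µg/mL), held at 37 °C under 5% CO₂ for 3 h. Aliquot then stained with 0.4% trypan blue in normal saline for 5–15 min at room temperature. Live and dead cells counted in a Neubauer chamber; % dead = dead/(dead+live) × 100.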

The next assay deals with Fusarium oxysporum. The assay is described as follows: Antifungal activity against Fusarium oxysporum assessed as growth inhibition after 48 to 72 hrs by broth microdilution method.
The test system of another assay is Enterococcus faecalis. In words: Antibacterial activity against Enterococcus faecalis assessed as growth inhibition after 18 hrs by broth microdilution method.
Another assay concerns Pseudomonas aeruginosa. The assay is described as follows: Antibacterial activity against Pseudomonas aeruginosa assessed as growth inhibition after 18 hrs by broth microdilution method.
For the next assay, the system named is Escherichia coli. The assay is described as follows: Antibacterial activity against Escherichia coli assessed as growth inhibition after 18 hrs by broth microdilution method.
The next assay has as its system Aspergillus niger. The assay is described as follows: Antifungal activity against Aspergillus niger assessed as growth inhibition after 48 to 72 hrs by broth microdilution method.
The test system of another assay is Klebsiella pneumoniae. The assay is described as follows: Antibacterial activity against Klebsiella pneumoniae assessed as growth inhibition after 18 hrs by broth microdilution method.

Our source for the MIC and mortality values is ChEMBL document CHEMBL2434922, “Microwave assisted synthesis of dihydrobenzo[4,5]imidazo[1,2-a]pyrimidin-4-ones; synthesis, in vitro antimicrobial and anticancer activities of novel coumarin substituted dihydrobenzo[4,5]imidazo[1,2-a]pyrimidin-4-ones” (2013).

For orientation: MIC means the least concentration at which growth counts as inhibited. In general, mortality refers to the percentage killed.

Converted amounts (≈) assume the structure as drawn. A value given as a limit tells only on which side of the number the result lay.

Consider `COc1ccc2oc(=O)cc(Cn3c4ccccc4n4c(=O)cc(C(F)(F)F)nc34)c2c1`, for which the MIC in the assay on Aspergillus flavus was 3.12 µg/mL (≈ 7.07 µM); in the assay with Aspergillus fumigatus, 6.25 µg/mL (≈ 14.2 µM); in the assay with Candida albicans, 50 µg/mL (≈ 113 µM); with Penicillium chrysogenum, 0.4 µg/mL (≈ 0.906 µM); in the assay on Streptococcus mutans, 12.5 µg/mL (≈ 28.3 µM); in the assay on Staphylococcus aureus, 100 µg/mL (≈ 227 µM). Moreover, the MIC in the assay on Fusarium oxysporum is 0.2 µg/mL (≈ 0.453 µM); in the assay on Enterococcus faecalis, 0.4 µg/mL (≈ 0.906 µM); with Pseudomonas aeruginosa it was more than 100 µg/mL; with Escherichia coli it was 100 µg/mL (≈ 227 µM); in the assay with Aspergillus niger, 25 µg/mL (≈ 56.6 µM); in the assay on Klebsiella pneumoniae, 100 µg/mL (≈ 227 µM). Moreover, the mortality at 100 µg/mL in assay [1] is 58%.
